This is an account of results in ChEMBL document CHEMBL1125186, “GABA-uptake inhibitors: construction of a general pharmacophore model and successful prediction of a new representative” (J Med Chem, 1991).

By IC50 is commonly meant the point on the concentration scale where inhibition reaches its midpoint. The term logP denotes the decadic logarithm of the partition coefficient of the neutral form, usually between octanol and water. A low value points to a more hydrophilic compound.

Structures are written as SMILES.

One data set is filed under the species Rattus norvegicus. The data set is described as follows: Concentration required for 50% inhibition of GABA uptake in rat brain. Format: functional. The procedure, abridged: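 Rat corpus striatum synaptosomes from a 0.32 M sucrose homogenate: 1000g spin, then 20000g pellet, both at 4 °C. Synaptosomes (1 mg protein) incubated 2 min at 37 °C in pH 7.4 Krebs-Ringer phosphate with 0.15 M NaCl, [3H]GABA (25–40 Ci/mmol) and test compound up to 10⁻⁴ M. Stopped by dilution with NaCl-free medium, centrifuged; pellet radioactivity counted. IC50 derived from the concentration range.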

Data set [1] in a line: Dissociation constant was measured as pKa1 by potentiometric titrations.
Data set [2] can be described thus: I/U is the ratio of zwitterionic (I) to that of unionized […]. The class given is ADME. In a few lines:
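Ratio of zwitterionic (I) to un-ionized (U) species calculated by the Wegscheider method.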

Data set [3] can be described thus: Dissociation constant was measured by potentiometric titrations. The class given is physicochemical. In a few lines:
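pKa determined by potentiometric titration; values are means of at least two determinations.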

The nature of data set [4]: Delta logPoct-cyc. The conditions noted are these: octanol/water. The class given is ADME. The procedure, abridged: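 ΔP taken as log Poct minus log Pcyc. Both come from shake-flask partitioning at room temperature against 0.15 M phosphate buffer pH 7.4, with the aqueous phase read spectrophotometrically.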
A short description of data set [5]: Partition coefficient (logP) (cyclohexane). The class given is physicochemical. To be noted: cyclohexane/phosphate buffer pH 7.4. The procedure, abridged:
(§1)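 Conventional shake-flask partitioning at room temperature, 1-octanol or cyclohexane against 0.15 M phosphate buffer pH 7.4. Compound in the aqueous phase quantified spectrophotometrically. Means of at least two determinations.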

The nature of data set [6]: Partition coefficient (logP). Format: physicochemical. The conditions noted are these: octanol/water. The procedure, abridged: as §1
The nature of data set [7]: Concentration required for 50% inhibition of GABA uptake in rat brain.

As for `O=C(O)C1=CCC(CCc2ccccc2)NC1` (configuration not stated), half-maximal inhibition in the data set filed under Rattus norvegicus (IC50) required 100 µM.

For the compound `Cl.O=C(O)C1=CCC(CCC(c2ccccc2)c2ccccc2)NC1` (configuration not stated), the pKa in data set [1] was 3.79. In the data set listed under Rattus norvegicus, this compound showed an IC50 of 0.1 µM. In addition, the Ratio in data set [2] is recorded as 7000. The compound also yielded a pKa2 in data set [3] of 9.25. Moreover, the “delta logP” value in data set [4] is listed as 2.71. Besides, the logP in data set [5] is -2; in data set [6], 0.71.

On to `CC1CC=C(C(=O)O)CN1` (configuration not stated), for which the IC50 in the data set filed under Rattus norvegicus turned out to be 40 µM.

The compound `CCOC(=O)C1=CCC(CCC(c2ccccc2)c2ccccc2)NC1` (configuration not stated) gave an IC50 in the data set filed under Rattus norvegicus of 37 µM.

Compound `CCOC(=O)C1=CCC(CC)NC1` (configuration not stated) came in with an IC50 in the data set listed under Rattus norvegicus of over 100 µM.

Compound `CN1CC(C(=O)O)=CCC1CCCCc1ccccc1` (configuration not stated) yielded an IC50 in the data set listed under Rattus norvegicus of over 100 µM.

As for `CCCC1CC=C(C(=O)OCC)CN1` (configuration not stated), the IC50 in the data set listed under Rattus norvegicus is over 100 µM.

For `CCC1CC=C(C(=O)O)CN1` (configuration not stated), in the data set listed under Rattus norvegicus, the IC50 is over 100 µM.

Consider `CCCC1CC=C(C(=O)O)CN1` (configuration not stated), for which the half-maximal inhibitory concentration (IC50) in the data set listed under Rattus norvegicus was over 100 µM.

Turning to `O=C(O)C1CCCN(CCC=C(c2ccccc2)c2ccccc2)C1` (configuration not stated), the Ratio in data set [2] is 6000. In data set [3], the pKa2 was 9.23. Besides, the pKa in data set [7] was determined as 3.57. For the same compound, the “delta logP” value in data set [4] stood at 1.43. In addition, the log partition coefficient (logP) in data set [5] is -0.43; in data set [6] it was 0.99.

Take `O=C(O)C1=CCC(CCCCc2ccccc2)NC1` (configuration not stated): the IC50 in the data set listed under Rattus norvegicus was over 100 µM.
